Test results reported in PMC4340355 (ACS Chemical Biology, 2014).
Read-outs that look alike come from different tables or passages of the source. Peptide text beside a SMILES is read from it. * marks the point of attachment. Cbz = O=C(OCc1ccccc1)*

What was measured:
Format in all cases: biochemical
[1] = target: T1, chymotrypsin-like (ChL) activity of rabbit proteasome fraction II (Oryctolagus cuniculus, UniProt G1T4Q9); assay: Inhibition of proteasome-catalyzed hydrolysis of ChL sensor ChL1–488
T1 sequence (G1T4Q9 1-263): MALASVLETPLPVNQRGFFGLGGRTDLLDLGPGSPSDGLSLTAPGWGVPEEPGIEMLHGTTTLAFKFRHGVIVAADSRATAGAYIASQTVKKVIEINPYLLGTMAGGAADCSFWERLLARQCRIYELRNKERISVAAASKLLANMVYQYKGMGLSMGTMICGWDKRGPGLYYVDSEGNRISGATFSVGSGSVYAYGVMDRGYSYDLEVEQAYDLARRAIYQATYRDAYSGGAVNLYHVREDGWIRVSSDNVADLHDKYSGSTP

[2] = target: T2, caspase-like (CaL) activity of rabbit proteasome fraction II (Oryctolagus cuniculus, UniProt A0A5F9DQW2); assay: Inhibition of proteasome-catalyzed hydrolysis of CaL sensor CaL1–633
T2 sequence (A0A5F9DQW2 1-212): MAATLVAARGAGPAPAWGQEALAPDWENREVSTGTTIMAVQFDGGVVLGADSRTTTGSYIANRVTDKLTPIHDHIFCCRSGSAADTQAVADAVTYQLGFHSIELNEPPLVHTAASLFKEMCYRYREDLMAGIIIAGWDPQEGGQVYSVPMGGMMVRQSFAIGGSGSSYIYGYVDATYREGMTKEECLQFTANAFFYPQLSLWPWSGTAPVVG

[3] = target: yeast proteasome CaL mutant (Saccharomyces cerevisiae, UniProt P25043+P30656+P38624); assay: Rate of sensor cleavage by yeast deficient lysate, CaL mutant
[4] = tested on: rabbit proteasome fraction II; assay: Rate of proteolysis
Summary of the method: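 Fluorescence followed 2 h at RT. Rate came from a linear fit to the first 10% substrate consumption. FU were converted to μmol via overnight-spiked fold change and a standard line. No-enzyme controls were run. Values are mean ± SD of triplicates.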

[5] = tested on: proteasome

With `CC(C)C[C@@H](C=O)NC(=O)[C@H](CC(C)C)NC(=O)[C@H](CC(C)C)NC(=O)OCc1ccccc1` [MG132] (Cbz-Leu-Leu-Leu-aldehyde) the IC50 [1] was 0.62 ± 0.06 µM and the IC50 [2] was 180 ± 150 µM.
With DyLight633–nLPnLDK(AB40) [CaL1–633] the “proteolysis by the proteasome containing the mutation in the CaL subunit” value [3] was “not proteolyzed”, the specific activity ([4]; 2.5 μM sensor) was 0.03 ± 0.001 nmol min^–1 mg^–1 enzyme and the specific activity ([4]; 5 μM sensor) was 0.02 ± 0.002 nmol min^–1 mg^–1 enzyme. For the same compound, the “effect on TL activity” value ([5]; in the presence of CaL1–633) was “reduced”.
For FAM–HHSLK(AB40) [ChL1–488], the specific activity ([4]; 2.5 μM sensor) was 0.22 ± 0.02 nmol min^–1 mg^–1 enzyme, the specific activity ([4]; 5 μM sensor) was 0.31 ± 0.03 nmol min^–1 mg^–1 enzyme and the “reduction of the rate of proteolysis of ChL1–488” value ([5]; in the presence of CaL1–633) was “up to 90%”. For the same compound, the “reduction of the rate of proteolysis of ChL1–488” value ([5]; in the presence of TL1–550) was “up to 50%”.
In the case of TAMRA–LRRK(AB40) [TL1–550], the specific activity ([4]; 2.5 μM sensor) is reported as 0.05 ± 0.003 nmol min^–1 mg^–1 enzyme, the specific activity ([4]; 5 μM sensor) is reported as 0.06 ± 0.001 nmol min^–1 mg^–1 enzyme and the “effect on CaL activity” value ([5]; in the presence of TL1–550) is reported as “impaired”. For the same compound, the “enhancement of the rate of TL1–550 hydrolysis” value ([5]; when ChL1–488 is present) was “up to 5 fold”.
